# TAAR1 ag: agonists of human TAAR1 | Q96RJ0 | CHO RD-HGA16 TAAR1, Fluo-8 calcium fluorescence; vehicle wells 0%, saturating PEA agonist 100% | activation, % at 3 µM | 0.99% of 360,000 active;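 active = activation above the mean activation of all test compounds in the run plus 3 SD, cut at about 38% in these data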
# Target sequence (Q96RJ0 whole entry, looked up): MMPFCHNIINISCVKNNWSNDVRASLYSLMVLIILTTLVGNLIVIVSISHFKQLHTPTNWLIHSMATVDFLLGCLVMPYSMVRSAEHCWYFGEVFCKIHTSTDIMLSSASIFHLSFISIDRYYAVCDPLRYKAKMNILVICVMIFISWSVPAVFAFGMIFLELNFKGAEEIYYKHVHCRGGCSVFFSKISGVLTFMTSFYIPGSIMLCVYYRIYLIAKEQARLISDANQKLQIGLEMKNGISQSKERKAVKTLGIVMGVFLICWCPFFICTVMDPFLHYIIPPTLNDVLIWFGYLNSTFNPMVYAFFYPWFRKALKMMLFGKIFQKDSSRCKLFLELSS
#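 Test system: RD-HGA16 (CHO) cells co-expressing Gα16 and hTAAR1; dosing: one-point dosing at 3 µM (nominal); timing: 17-24 h seeding, 75 min 37 °C dye, 30 min RT; signal: kinetic Fluo-8 calcium fluorescence; read-out basis: % activation relative to PEA EC100 response; controls: DMSO and PEA EC100; replicates: n 1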
# TAAR1 antag: antagonists of human TAAR1. CHO RD-HGA16 TAAR1, Fluo-8 calcium fluorescence, antagonist. inhibition, % at 3 µM. 1.5% of 360,000 active. AID 624466;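 active = inhibition above a per-plate cutoff, the mean inhibition of test compounds on that plate plus 3 SD, cut at about 49% in these data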;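 note: 0% = DMSO plus EC80 beta-PEA response and 100% = DMSO alone without agonist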
#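 Assay system: RD-HGA16 CHO cells with stable hTAAR1 and Gα16 / Reagent: EC80 β-phenethylamine stimulus / Doses: 3 µM, single point / Timing: dye loading 75 min at 37 °C, then 30 min room temperature / Measured by: Fluo-8 intracellular calcium dye fluorescence, real-time kinetic reads / Controls: vehicle wells and EC80 agonist wells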
# OX1R antag-1: antagonists of human orexin 1 receptor | CHO/OX1R cells, Fluo-8 calcium fluorescence, orexin A | 0.43% of 330,000 active | AID 434989 | inhibition, % at 5 µM | O43613;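 active = inhibition above its plate's threshold, mean inhibition of all tested compounds on the plate plus 3 SD, cut at about 37% in these data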;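 note: 0% = orexin A challenge wells and 100% = SB-334867-A antagonist wells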
# CHO parental Ca: counter-screen for OX1R antagonists: effect in parental CHO cells. parental CHO-K1, ATP-induced calcium, Fluo-8 fluorescence. AID 463079. inhibition, % at 5.6 µM. 0.63% of 330,000 active;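 active = inhibition above that plate's mean sample inhibition plus 3 SD, cut at about 26% in these data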;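 note: 0% = ATP-challenged DMSO wells and 100% = DMSO wells without ATP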
#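 Material: parental CHO cells / Compound: single nominal dose of 5.6 µM per compound / Signal: Fluo-8 fluorescence / Replicates: singlicate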
# OX1R antag-2: blocks the human orexin 1 receptor; OX1R-expressing cells, FRET antagonist read-out; O43613; 1.8% of 330,000 active; inhibition, % at 6.6 µM; in the data active = inhibition mostly above about 38%, no sharp cut-off; inactive = mostly below about 40%;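 note: 0% = agonist challenge alone and 100% = reference antagonist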
# GPR7 antag: blocks human GPR7 receptor signaling | P48145 | GPR7-expressing cells, fluorescence antagonist assay | inhibition, % at 4.4 µM | 1.1% of 290,000 active; in the data active = inhibition above about 16%, passing the limit was not always enough;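 note: cells stimulated with the agonist NPW; 0% = agonist with vehicle and 100% = vehicle without agonist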
# Active calls of the source: *; / = no result given. Rows were chosen to be rich in hits. Some 4.6% of all compounds tested hit in one or more screens of this group.
SMILES,TAAR1 ag,TAAR1 antag,OX1R antag-1,CHO parental Ca,OX1R antag-2,GPR7 antag
Cc1cc2c(cc1C)CSC(c1ccccc1O)SC2,28,66*,21,59*,19,-2
CC(=O)Nc1ccc(S(=O)(=O)N2CCN=C2SCc2ccc([N+](=O)[O-])cc2)cc1,12,26,9,33*,22,11
Cc1nnc2n1N=CC=C(c1ccccc1)S2,8,5,-4,-9,54*,16
O=C(Nc1cccc2c(=O)[nH][nH]c(=O)c12)c1ccc([N+](=O)[O-])cc1,-1,-11,/,/,/,/
COc1ccc(CC(=O)NCc2nnc(SCC(=O)Nc3ccccc3)n2C)cc1,1,-4,-4,-7,14,-12
Cc1ccc(C(=O)NCC(=O)NCC(=O)OCc2ccc(Oc3ccc([N+](=O)[O-])cc3)cc2)cc1,5,39,59*,46*,49,2
CN(C)c1ccc(NC(=O)Nc2cccc(Cl)c2)cc1,31,43,-6,-4,27,-6
CC(C)(C)S(=O)(=O)N1C[C@H]2CC(=O)C(CCO)=C2[C@@H]1CCO,0,4,/,/,/,/
COc1ccc(C)cc1NC(=O)C1CCCN1S(=O)(=O)c1ccccc1F (stereo unspecified),14,-17,14,-25,52*,/
CC(C)n1ncc2c(C(=O)Nc3ccccc3SCC(N)=O)cc(C3CC3)nc21,13,49*,/,/,/,/
Cc1cc(Cl)c(S(=O)(=O)N2CCSCC2)cc1OCC(=O)NC1CCCCC1,22,54*,0,9,0,4
Nc1nc(CSC(=S)N2CCN(c3ccccc3)CC2)nc(Nc2ccc(F)cc2)n1,3,-3,-14,-16,25,-9
O=C(Nc1ccccc1F)c1cc(-c2ccco2)nc2ccccc12,9,27,-34,-25,27,/
c1ccc2sc(C3CCN(Cc4nnnn4Cc4ccc5c(c4)OCO5)CC3)nc2c1,6,15,-13,-10,22,-9
O=C(CN1C(=O)NC(c2ccccc2)(c2ccccc2)C1=O)NCc1ccc(F)cc1,9,-5,21,-21,41*,/
CCOC(=O)N1CCN(C(=O)CN(Cc2ccccc2)S(C)(=O)=O)CC1,0,-10,2,-1,15,-16
O=C(Cn1cnc2cc([N+](=O)[O-])ccc2c1=O)Nc1ccccc1-c1ccccc1,-1,-5,-23,-23,48*,-8
Cc1cccc(C)c1NC(=O)C1(C)CSCC(=O)N1Cc1cccc(C(F)(F)F)c1 (stereo unspecified),-1,-14,/,/,/,/
NCCc1ccn[nH]1,40*,-10,-2,3,4,/
COc1ccc(CCNC2CC(=O)N(CCc3ccccc3)C2=O)cc1OC (stereo unspecified),-1,8,-33,-15,7,0
CC(=O)c1c(C)oc2ccc(N(C(C)=O)S(=O)(=O)c3ccc(F)cc3C)cc12,0,-12,-17,-10,8,-23
COc1ccc(CNc2ccc([N+](=O)[O-])cc2C)cc1,-2,29,10,38*,5,-7
COc1ccc(NC(=O)Cc2csc(NC(=O)Nc3ccccc3OC)n2)cc1,30,49*,/,/,/,/
N#Cc1ccc(C(=O)N2CCCCC2c2cc(C(=O)NCc3ccccc3)no2)cc1 (stereo unspecified),4,2,/,/,/,/
COCc1c(C(=O)NCCOc2ccc(Cl)cc2)oc2ccccc12,11,3,-8,-24,34*,/
SMILES,TAAR1 ag,TAAR1 antag,OX1R antag-1,CHO parental Ca,OX1R antag-2,GPR7 antag
Cc1ccc2c(c1)[C@@H]1CN(C)CC[C@@H]1N2S(=O)(=O)c1ccc(F)cc1,2,-11,-15,-15,2,5
Nc1nc(CSC(=S)N2CCCCC2)nc(Nc2ccccc2)n1,16,10,11,-22,69*,15
O=C(O)c1ccccc1Nc1cc(Cl)c2nonc2c1[N+](=O)[O-],1,-30,-5,-9,61*,-17
Cc1ccc(S(=O)(=O)N2[C@@H](c3cccc(Cl)c3)C(C(=O)O)=CC[C@H]2c2ccc(Cl)cc2)cc1,4,52*,30,-1,74*,/
CCCCN(C(=O)c1ccccc1Br)C(c1ccc(OC)cc1)c1nc2ccccc2[nH]1 (stereo unspecified),0,-7,/,/,/,/
COC(=O)c1cc2c(c3c4cc(OC)ccc4n(S(=O)(=O)c4ccc(F)cc4)c13)C(=O)N(CC(C)C)C2,-2,-47,/,/,/,/
CC1(C)C(/C=C/C=C/C=C/C=C2\N(CCCCS(=O)(=O)O)c3ccc4ccccc4c3C2(C)C)=[N+](CCCCS(=O)(=O)[O-])c2ccc3ccccc3c21,/,/,-12,-11,7,/
Nc1c(C(=O)Nn2cnnc2)cc([N+](=O)[O-])cc1[N+](=O)[O-],/,/,3,-7,64,2
CN(C(=O)COC(=O)c1c2c(nc3ccccc13)/C(=C/c1cccc([N+](=O)[O-])c1)CCC2)C1CCS(=O)(=O)C1 (stereo unspecified),3,13,8,13,14,-5
CC(=O)c1ccc(OCc2ccc(C(=O)c3ccccc3)cc2)cc1,7,32,22,49*,43,14
C[C@@H]1CN([C@@H](C)CO)C(=O)CCCn2nncc2CO[C@H]1CN(C)Cc1cccc(C(F)(F)F)c1,1,-21,/,/,/,/
COc1ccc(-c2cc(-c3nnc(COC(=O)c4ccc(O)cc4)o3)c3ccccc3n2)cc1OC,16,48,-12,-8,13,1
CC1=C(C(=O)N(C(C)C)C(C)C)CC(CC(=O)NCCN2CCOCC2)C(=O)N1Cc1ccccc1 (stereo unspecified),1,6,/,/,/,/
